Source: ChEMBL document CHEMBL3596186, “Synthesis and biological evaluation of diarylthiazole derivatives as antimitotic and antivascular agents with potent antitumor activity” (Bioorg Med Chem, 2015)
The source made the active and inactive calls. No cut-off for these calls is given here.

Experiments:
[1] = tested on: HUVEC; experiment: Antimigratory activity against HUVEC after 24 hrs by phase contrast microscopy; format: functional, cell-based; settings: Homo sapiens
Procedure, shortened: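 HUVEC monolayers grown overnight in 6-well plates, scratched with pipet tips, washed twice with PBS, then given fresh EBM2 with vehicle or compound. Imaged by phase contrast at 0 and 24 h (100×). Migrated cells counted manually in 3 separate fields; mean ± SD from three fields.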

[2] = tested on: HepG2; experiment: Induction of apoptosis in human HepG2 cells assessed as viable cells at 0.2 uM after 24 hrs by annexin V/propidium iodide staining-based flow cytometry (reference value: 89.8%); format: functional; settings: HepG2, 24 h, read-out: Activity
[3] = tested on: HCT-116; experiment: Cell cycle arrest in human HCT116 cells assessed as accumulation at G2/M phase at 1 uM after 24 hrs by flow cytometry (reference value: 20.36%); format: functional
[4] = tested on: HepG2; experiment: Cell cycle arrest in human HepG2 cells assessed as accumulation at G2/M phase at 1 uM after 24 hrs by flow cytometry (reference value: 11.29%); format: functional
[5] = tested on: HCT-116; experiment: Induction of apoptosis in human HCT116 cells assessed as early apoptotic cells at 0.5 uM after 24 hrs by annexin V/propidium iodide staining-based flow cytometry (reference value: 2.83%); format: functional
Procedure, shortened: (§1)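 HCT116 cells treated with compound or DMSO for 24 or 48 h, trypsinized, washed twice in PBS and dual-stained with annexin-V and PI. Analysed by flow cytometry: early apoptotic cells scored as annexin-V+/PI−, late apoptotic cells as annexin-V+/PI+.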

[6] = tested on: HepG2; experiment: Induction of apoptosis in human HepG2 cells assessed as viable cells at 1 uM after 48 hrs by annexin V/propidium iodide staining-based flow cytometry (reference value: 89.8%); format: functional; settings: HepG2, 48 h, read-out: Activity
[7] = tested on: HepG2; experiment: Cell cycle arrest in human HepG2 cells assessed as accumulation at G2/M phase at 0.5 uM after 24 hrs by flow cytometry (reference value: 11.29%); format: functional
[8] = tested on: HepG2; experiment: Induction of apoptosis in human HepG2 cells assessed as late apoptotic cells at 0.2 uM after 48 hrs by annexin V/propidium iodide staining-based flow cytometry (reference value: 3.74%); format: functional
[9] = tested on: HCT-116; experiment: Induction of apoptosis in human HCT116 cells assessed as necrotic cells at 0.2 uM after 48 hrs by annexin V/propidium iodide staining-based flow cytometry (reference value: 3.49%); format: functional
[10] = tested on: HUVEC; experiment: Antivascular activity against HUVEC assessed as inhibition of tube formation at 125 to 500 nM after 8 hrs by Matrigel assay; format: functional, cell-based; settings: Homo sapiens
Procedure, shortened: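 Wells of prechilled plates coated with Matrigel and solidified 45 min at 37 °C. HUVECs (1 × 10^4) in EBM-2 containing compound (125-500 nM) seeded onto the gel and incubated 8 h at 37 °C. Capillary networks photographed at 100×; tubule numbers and line lengths counted manually.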

[11] = tested on: HCT-116; experiment: Induction of apoptosis in human HCT116 cells assessed as early apoptotic cells at 0.5 uM after 48 hrs by annexin V/propidium iodide staining-based flow cytometry (reference value: 2.83%); format: functional; procedure, shortened: as §1
[12] = tested on: HCT-116; experiment: Cell cycle arrest in human HCT116 cells assessed as accumulation at S phase at 0.5 uM after 24 hrs by flow cytometry (reference value: 25.66%); format: functional
[13] = tested on: A549; experiment: Antiproliferative activity against human A549 cells after 48 hrs by MTT assay; format: functional, cell-based; settings: A549, 48 h
Procedure, shortened: (§2)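 HCT116, HepG2, SMMC-7721, SK-OV-3 and A2780s grown in DMEM; A549 and MCF-7 in RPMI-1640; all with 10% FBS and penicillin/streptomycin at 37 °C, 5% CO2. Log-phase cells at 40,000-50,000 cells/mL treated with graded concentrations for 48 h. MTT 3 h, DMSO solubilization, A570. IC50 from percent growth versus untreated control; mean ± SEM of ≥3 independent dose-response experiments.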

[14] = tested on: HCT-116; experiment: Cell cycle arrest in human HCT116 cells assessed as accumulation at G2/M phase at 0.2 uM after 24 hrs by flow cytometry (reference value: 20.36%); format: functional
[15] = tested on: HCT-116; experiment: Cell cycle arrest in human HCT116 cells assessed as accumulation at S phase at 0.2 uM after 24 hrs by flow cytometry (reference value: 25.66%); format: functional
[16] = tested on: HCT-116; experiment: Induction of apoptosis in human HCT116 cells assessed as late apoptotic cells at 1 uM after 24 hrs by annexin V/propidium iodide staining-based flow cytometry (reference value: 1.71%); format: functional
[17] = tested on: HCT-116; experiment: Induction of apoptosis in human HCT116 cells assessed as viable cells at 1 uM after 48 hrs by annexin V/propidium iodide staining-based flow cytometry (reference value: 92%); format: functional; settings: HCT-116, 48 h, read-out: Activity
[18] = tested on: HepG2; experiment: Cell cycle arrest in human HepG2 cells assessed as accumulation at G1 phase at 0.5 uM after 24 hrs by flow cytometry (reference value: 62.74%); format: functional
[19] = Antiproliferative activity against human HCC827 cells after 48 hrs by MTT assay; format: functional, cell-based; settings: HCC827, 48 h
[20] = tested on: HepG2; experiment: Antimitotic activity in human HepG2 cells assessed as demolishment of microtubule at 0.5 uM after 24 hrs by DAPI staining-based immmunofluorescence assay; format: functional, cell-based
Procedure, shortened: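 HepG2 cells seeded in 6-well plates and treated with compound. Fixed in 4% paraformaldehyde, permeabilized with 0.5% Triton X-100 in PBS, blocked 30 min in 5% goat serum at room temperature. Stained with monoclonal anti-α-tubulin 1 h at room temperature, then fluorescent secondary antibody, nuclei labelled with DAPI. Viewed by fluorescence microscopy.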

[21] = tested on: HUVEC; experiment: Antiproliferative activity against HUVEC after 48 hrs by MTT assay; format: cell-based; settings: Homo sapiens
Procedure, shortened: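 HUVECs isolated from umbilical cord veins and grown in EBM-2 with growth factors at 37 °C, 5% CO2. Log-phase cells at 40,000-50,000 cells/mL exposed to a compound dilution series for 48 h. MTT added for 3 h, formazan dissolved in DMSO, absorbance read at 570 nm. IC50 taken from percent growth versus untreated control.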

[22] = tested on: HepG2; experiment: Induction of apoptosis in human HepG2 cells assessed as viable cells at 1 uM after 24 hrs by annexin V/propidium iodide staining-based flow cytometry (reference value: 89.8%); format: functional; settings: HepG2, 24 h, read-out: Activity
[23] = tested on: HCT-116; experiment: Antiproliferative activity against human HCT116 cells after 48 hrs by MTT assay; format: functional, cell-based; settings: HCT-116, 48 h; procedure, shortened: as §2
[24] = tested on: HepG2; experiment: Induction of apoptosis in human HepG2 cells assessed as late apoptotic cells at 1 uM after 48 hrs by annexin V/propidium iodide staining-based flow cytometry (reference value: 3.74%); format: functional
[25] = tested on: SK-OV-3; experiment: Antiproliferative activity against human SKOV3 cells after 48 hrs by MTT assay; format: functional, cell-based; settings: SK-OV-3, 48 h; procedure, shortened: as §2
[26] = tested on: HepG2; experiment: Cell cycle arrest in human HepG2 cells assessed as accumulation at S phase at 1 uM after 24 hrs by flow cytometry (reference value: 23.97%); format: functional
[27] = Inhibition of pig microtubule polymerization after 30 mins by turbidimetric assay; set-up: species or system Sus scrofa
Procedure, shortened: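 Porcine-brain MAP-rich tubulin at 3 mg/mL preincubated 30 min at 4 °C in 0.1 M PIPES pH 6.9, 2 mM MgCl2, 0.5 mM EGTA. Compounds added 2 min before the run, then 1 mM GTP. Turbidity followed kinetically at 340 nm at 37 °C; assembly IC50 derived by Hamel's method.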

Compound: CCOc1ccc(-c2nc(N)sc2-c2cc(OC)c(OC)c(OC)c2)cc1
- Activity [1]: Dose-dependent effect
- viability at 0.2 µM [2]: 81.8%
- Activity [3]: 9.22%
- Activity [4]: 83.67%
- Activity [5]: 11.2%
- viability at 1 µM [6]: 25.9%
- Activity [7]: 62.63%
- Activity [8]: 4.17%
- Activity [9]: 5.36%
- Activity [10]: Active
- Activity [11]: 40.3%
- Activity [12]: 20.51%
- IC50 [13]: 84 nM
- Activity [14]: 48.79%
- Activity [15]: 22%
- Activity [16]: 17.1%
- viability at 1 µM [17]: 20.2%
- Activity [18]: 30.08%
- IC50 [19]: 97 nM
- Activity [20]: Active
- IC50 [21]: 40.2 nM
- viability at 1 µM [22]: 65.4%
- IC50 [23]: 8.4 nM
- Activity [24]: 2.67%
- IC50 [25]: 14.2 nM
- Activity [26]: 7.43%
- IC50 [27]: 2740 nM
